Measurements: ChEMBL document CHEMBL1149217, “3-trifluoromethyl-4-nitro-5-arylpyrazoles are novel K(ATP) channel agonists” (Bioorg Med Chem Lett, 2004)

How the values were obtained:
[1] = molecular target: Sulfonylurea receptor 1, Kir6.2 (Homo sapiens, UniProt Q09428+Q14654); test: […] of human KATP (SUR1/Kir6.2) channel expressed in Xenopus oocytes; assay type: functional, cell-based, Oocyte
How it was run: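 ATP-sensitive K+ currents were recorded by excised-patch clamp from inside-out macropatches pulled from Xenopus oocytes expressing human SUR1/Kir6.2. Values are means of 3-6 experiments.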

[2] = molecular target: T1, Sulfonylurea receptor 1, Kir6.2 (Homo sapiens) (UniProt Q14654+Q09428); test: Percent maximal agonist response of human KATP (SUR1/Kir6.2) channel expressed in Xenopus oocytes at 30 uM; assay type: functional, cell-based; details: Oocyte
How it was run: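 Inside-out macropatches were excised from Xenopus oocytes expressing human SUR1/Kir6.2, and ATP-sensitive K+ currents were recorded. […] Means of 3-6 experiments.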

[3] = molecular target: T1, Sulfonylurea receptor 1, Kir6.2 (Homo sapiens); test: Percent maximal agonist response of human KATP (SUR1/Kir6.2) channel expressed in Xenopus oocytes; assay type: functional, cell-based; details: Oocyte
How it was run: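 ATP-sensitive K+ currents were recorded by excised-patch clamp from inside-out macropatches pulled from Xenopus oocytes expressing human SUR1/Kir6.2. Compounds were tested across a dose range to give dose–response curves. […] Values are means of 3-6 experiments.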

Sequence of Sulfonylurea receptor 1, Kir6.2 (Q14654 whole entry): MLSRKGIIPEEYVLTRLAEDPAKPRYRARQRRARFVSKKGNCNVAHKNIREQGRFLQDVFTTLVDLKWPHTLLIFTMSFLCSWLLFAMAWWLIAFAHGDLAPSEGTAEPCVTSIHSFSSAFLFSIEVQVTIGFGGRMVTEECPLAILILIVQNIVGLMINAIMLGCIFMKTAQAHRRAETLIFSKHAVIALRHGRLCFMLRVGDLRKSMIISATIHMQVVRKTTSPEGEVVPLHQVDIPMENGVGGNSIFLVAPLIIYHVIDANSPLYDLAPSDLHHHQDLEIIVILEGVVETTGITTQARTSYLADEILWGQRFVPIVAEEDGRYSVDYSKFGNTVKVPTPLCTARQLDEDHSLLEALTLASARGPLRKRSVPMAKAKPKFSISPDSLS
Sequence of Sulfonylurea receptor 1, Kir6.2 (Q09428 whole entry): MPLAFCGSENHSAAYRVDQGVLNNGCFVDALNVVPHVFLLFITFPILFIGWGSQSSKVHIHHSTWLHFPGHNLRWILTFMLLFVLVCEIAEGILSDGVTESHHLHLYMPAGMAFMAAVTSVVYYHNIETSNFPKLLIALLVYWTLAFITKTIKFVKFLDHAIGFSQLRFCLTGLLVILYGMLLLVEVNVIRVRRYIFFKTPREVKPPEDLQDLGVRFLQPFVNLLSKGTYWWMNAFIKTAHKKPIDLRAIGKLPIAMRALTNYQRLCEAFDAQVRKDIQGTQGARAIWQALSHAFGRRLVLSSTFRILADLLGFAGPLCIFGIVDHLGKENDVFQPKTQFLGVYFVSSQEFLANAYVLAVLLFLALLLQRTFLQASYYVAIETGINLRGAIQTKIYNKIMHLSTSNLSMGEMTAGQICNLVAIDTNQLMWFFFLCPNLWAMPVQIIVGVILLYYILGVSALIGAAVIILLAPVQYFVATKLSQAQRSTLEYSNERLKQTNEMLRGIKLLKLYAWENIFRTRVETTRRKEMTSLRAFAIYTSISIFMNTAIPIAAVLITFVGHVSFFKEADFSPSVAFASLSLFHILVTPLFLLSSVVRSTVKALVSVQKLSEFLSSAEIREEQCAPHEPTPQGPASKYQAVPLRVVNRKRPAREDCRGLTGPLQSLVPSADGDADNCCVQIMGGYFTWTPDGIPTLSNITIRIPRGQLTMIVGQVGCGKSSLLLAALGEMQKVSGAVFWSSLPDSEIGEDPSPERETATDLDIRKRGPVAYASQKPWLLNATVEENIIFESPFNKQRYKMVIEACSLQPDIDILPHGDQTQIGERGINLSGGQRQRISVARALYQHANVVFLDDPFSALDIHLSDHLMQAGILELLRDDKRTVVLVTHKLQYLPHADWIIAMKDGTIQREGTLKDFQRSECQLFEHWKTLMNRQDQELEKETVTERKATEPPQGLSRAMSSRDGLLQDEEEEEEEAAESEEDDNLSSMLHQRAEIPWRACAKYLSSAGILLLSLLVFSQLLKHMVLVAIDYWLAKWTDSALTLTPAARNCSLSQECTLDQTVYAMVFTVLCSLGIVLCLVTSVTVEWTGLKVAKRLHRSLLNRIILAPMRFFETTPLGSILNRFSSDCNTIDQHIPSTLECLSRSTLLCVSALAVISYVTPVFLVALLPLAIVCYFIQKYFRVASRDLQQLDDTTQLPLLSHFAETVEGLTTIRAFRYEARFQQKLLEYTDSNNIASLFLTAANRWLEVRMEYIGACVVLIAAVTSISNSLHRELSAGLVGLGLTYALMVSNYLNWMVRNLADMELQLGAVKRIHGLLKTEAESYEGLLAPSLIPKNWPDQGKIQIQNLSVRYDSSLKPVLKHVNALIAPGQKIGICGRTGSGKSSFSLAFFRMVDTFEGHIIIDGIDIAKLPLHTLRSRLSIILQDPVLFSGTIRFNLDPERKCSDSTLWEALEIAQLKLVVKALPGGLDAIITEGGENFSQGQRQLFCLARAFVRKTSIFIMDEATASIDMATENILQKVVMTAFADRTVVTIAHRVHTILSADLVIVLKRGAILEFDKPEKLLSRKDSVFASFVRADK

Compound	EC50 [1] [nM]	Max response [2] [%]	Max response [3] [%]
O=[N+]([O-])c1c(C(F)(F)F)n[nH]c1-c1ccccc1	30000	38	–
O=[N+]([O-])c1c(-c2ccc(F)cc2F)n[nH]c1C(F)(F)F	1150	–	–
CC1=Nc2ccc(Cl)cc2S(=O)(=O)N1	–	–	100
O=[N+]([O-])c1ccc(-c2cc(C(F)(F)F)[nH]n2)cc1	> 30000	8	–
O=[N+]([O-])c1c(C(F)(F)F)n[nH]c1-c1ccc(C(F)(F)F)cc1C(F)(F)F	540	–	197
O=[N+]([O-])c1ccc(-c2[nH]nc(C(F)(F)F)c2[N+](=O)[O-])cc1	700	–	94
O=[N+]([O-])c1ccc(-c2noc(C(F)(F)F)c2[N+](=O)[O-])cc1	> 30000	–	–
O=[N+]([O-])c1c(C(F)(F)F)n[nH]c1-c1ccc(F)cc1F	–	–	113
